From article PMC10318414 (RSC Advances, 2023)
*1 amine or outer side, *2 acyl side, *3 side chain or, on linkers, in order; H or OH if unused. Where a SMILES comes first, the peptide text is derived from it. Bridges are numbered along the chain shown (N, C = ends). Biphenyl(4,4'-CH2)2 = c1cc(-c2ccc(C[*:2])cc2)ccc1C[*:1]; mXylylene = c1cc(C[*:1])cc(C[*:2])c1; oXylylene = c1ccc(C[*:2])c(C[*:1])c1; pXylylene = c1cc(C[*:2])ccc1C[*:1]

Legend:
[1] = system: human colon cancer cell line (HCT116); assay: CCK8 cell proliferation assay, HCT116; assay type: cell-based; details: read-out: IC50 (μM) HCT116; CCK8, 48 h peptide treatment, 0.78–25 μM, OD 450 nm
Method in brief: (§1)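 Cells kept in DMEM with 10% FBS and 1% penicillin-streptomycin at 37 °C, 5% CO2. Seeded at 3 × 10^3 cells/well and grown for 24 h. Treated with or without peptide (0.78, 1.56, 3.125, 6.25, 12.5, 25 μM) for 48 h. Medium then switched to serum-free; CCK-8 added 10 μL/well for 1 h at 37 °C. OD read at 450 nm; IC50 obtained by curve fitting.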

[2] = system: human breast cancer cell line (MCF-7); assay: CCK8 cell proliferation assay, MCF-7; assay type: cell-based; details: read-out: IC50 (μM) MCF-7; CCK8, 48 h peptide treatment, 0.78–25 μM, OD 450 nm
Method in brief: as §1

[3] = system: glioma cell line (U87); assay: CCK8 cell proliferation assay, U87; assay type: cell-based, human; details: read-out: IC50 (μM) U87; CCK8, 48 h peptide treatment, 0.78–25 μM, OD 450 nm
Method in brief: as §1

[4] = system: MCF-7 cells; assay: Annexin V-FITC/PI apoptosis assay by flow cytometry; assay type: cell-based, human; details: MCF-7, 10 μM peptide
[5] = system: MCF-7 cells; assay: In vitro transwell migration assay; assay type: cell-based, human; details: MCF-7, transwell 8 μm pore, 48 h, compared with control group, n = 3
[6] = system: MCF-7 cells; assay: Calcein-AM/PI cell viability staining; assay type: cell-based, human; details: MCF-7, 10 μM peptide, 24 hours
Method in brief: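 MCF-7 seeded at 5 × 10^3 cells/well and held at 37 °C for 24 h. Peptide added at a final 10 μM for another 24 h. Cells stained with a PBS working solution of calcein-AM (2 μM) and PI (4.5 μM) at 37 °C for 15 min. Live/dead fluorescence imaged on a high-content screening system.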

SMILES | IC50 [1] | IC50 [2] | IC50 [3] | Number of apoptotic cells versus Ascaphin-8 and normal medium [4] | Migration through the polycarbonate membrane [5] | Calcein-AM/PI fluorescence of cells [6]
CC(C)C[C@@H]1NC(=O)[C@H](C)NC(=O)[C@H](CCCCN)NC(=O)[C@H](C)NC(=O)[C@@H](NC(=O)CNC(=O)[C@H](CCCCN)NC(=O)[C@H](CC(C)C)NC(=O)[C@H](CC(C)C)NC(=O)[C@H](CC(=O)O)NC(=O)[C@H](CCCCN)NC(=O)[C@H](Cc2ccccc2)NC(=O)CN)CSCc2ccc(cc2)-c2ccc(cc2)CSC[C@@H](C(=O)N[C@H](C(=O)N[C@@H](CC(C)C)C(=O)N[C@@H](Cc2ccccc2)C(N)=O)C(C)C)NC(=O)[C@H](CCCCN)NC(=O)[C@H](C(C)C)NC1=O [Peptide A8-4-Dp] (H-GFKDLLKGCAKALVKCVLF-NH2; linker 9-16 via Biphenyl(4,4'-CH2)2) | 3.03 µM | 2.99 µM | 3.63 µM | significantly higher | rarely migrated | a large amount of red fluorescence
CC(C)C[C@H](NC(=O)[C@H](CC(C)C)NC(=O)[C@H](CC(=O)O)NC(=O)[C@H](CCCCN)NC(=O)[C@H](Cc1ccccc1)NC(=O)CN)C(=O)N[C@@H](CCCCN)C(=O)NCC(=O)N[C@@H](C)C(=O)N[C@@H](C)C(=O)N[C@@H](CCCCN)C(=O)N[C@H]1CSCc2cccc(c2)CSC[C@@H](C(=O)N[C@H](C(=O)N[C@@H](CC(C)C)C(=O)N[C@@H](Cc2ccccc2)C(N)=O)C(C)C)NC(=O)[C@H](CCCCN)NC(=O)[C@H](C(C)C)NC(=O)[C@H](CC(C)C)NC1=O [Peptide A8-3-m] (H-GFKDLLKGAAKCLVKCVLF-NH2; linker 12-16 via mXylylene) | 9.21 µM | 7.8 µM | 8.69 µM | – | – | –
CC(C)C[C@H](NC(=O)[C@H](CC(C)C)NC(=O)[C@H](CC(=O)O)NC(=O)[C@H](CCCCN)NC(=O)[C@H](Cc1ccccc1)NC(=O)CN)C(=O)N[C@@H](CCCCN)C(=O)NCC(=O)N[C@@H](C)C(=O)N[C@@H](C)C(=O)N[C@@H](CCCCN)C(=O)N[C@H]1CSCc2ccc(cc2)CSC[C@@H](C(=O)N[C@H](C(=O)N[C@@H](CC(C)C)C(=O)N[C@@H](Cc2ccccc2)C(N)=O)C(C)C)NC(=O)[C@H](CCCCN)NC(=O)[C@H](C(C)C)NC(=O)[C@H](CC(C)C)NC1=O [Peptide A8-3-p] (H-GFKDLLKGAAKCLVKCVLF-NH2; linker 12-16 via pXylylene) | 11.2 µM | 11.7 µM | 14.4 µM | – | – | –
CC(C)C[C@H](NC(=O)[C@H](CC(C)C)NC(=O)[C@H](CC(=O)O)NC(=O)[C@H](CCCCN)NC(=O)[C@H](Cc1ccccc1)NC(=O)CN)C(=O)N[C@@H](CCCCN)C(=O)NCC(=O)N[C@@H](C)C(=O)N[C@@H](C)C(=O)N[C@@H](CCCCN)C(=O)N[C@H]1CSCc2ccccc2CSC[C@@H](C(=O)N[C@H](C(=O)N[C@@H](CC(C)C)C(=O)N[C@@H](Cc2ccccc2)C(N)=O)C(C)C)NC(=O)[C@H](CCCCN)NC(=O)[C@H](C(C)C)NC(=O)[C@H](CC(C)C)NC1=O [Peptide A8-3-o] (H-GFKDLLKGAAKCLVKCVLF-NH2; linker 12-16 via oXylylene) | 7.68 µM | 6.03 µM | 9.28 µM | – | – | –
